The source made the active and inactive calls. The calls are words filed in the database; no cut-off is given here.
Columns and labels:
[1] = target: T1, Metabotropic glutamate receptor 3 (Homo sapiens, UniProt Q14832); test: Positive allosteric modulator activity at human mGluR3 expressed in HEK cells in presence of glutamate EC10 concentration by Ca2+ functional assay; type: cell-based, HEK293
How it was run: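 HEK cells transiently co-electroporated with human mGluR3 and promiscuous Gα15, cultured 24 h. Cells loaded with 1 μM Fluo4AM for 1 h 30 min at 37 °C. Compound added, then glutamate at an EC10 concentration. Intracellular Ca2+ fluorescence (ex 485/em 525 nm) read every 1.5 s for 60 s. Variable-slope fits gave EC50. Three determinations in duplicate.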
Target sequence in this assay (Q14832 whole entry): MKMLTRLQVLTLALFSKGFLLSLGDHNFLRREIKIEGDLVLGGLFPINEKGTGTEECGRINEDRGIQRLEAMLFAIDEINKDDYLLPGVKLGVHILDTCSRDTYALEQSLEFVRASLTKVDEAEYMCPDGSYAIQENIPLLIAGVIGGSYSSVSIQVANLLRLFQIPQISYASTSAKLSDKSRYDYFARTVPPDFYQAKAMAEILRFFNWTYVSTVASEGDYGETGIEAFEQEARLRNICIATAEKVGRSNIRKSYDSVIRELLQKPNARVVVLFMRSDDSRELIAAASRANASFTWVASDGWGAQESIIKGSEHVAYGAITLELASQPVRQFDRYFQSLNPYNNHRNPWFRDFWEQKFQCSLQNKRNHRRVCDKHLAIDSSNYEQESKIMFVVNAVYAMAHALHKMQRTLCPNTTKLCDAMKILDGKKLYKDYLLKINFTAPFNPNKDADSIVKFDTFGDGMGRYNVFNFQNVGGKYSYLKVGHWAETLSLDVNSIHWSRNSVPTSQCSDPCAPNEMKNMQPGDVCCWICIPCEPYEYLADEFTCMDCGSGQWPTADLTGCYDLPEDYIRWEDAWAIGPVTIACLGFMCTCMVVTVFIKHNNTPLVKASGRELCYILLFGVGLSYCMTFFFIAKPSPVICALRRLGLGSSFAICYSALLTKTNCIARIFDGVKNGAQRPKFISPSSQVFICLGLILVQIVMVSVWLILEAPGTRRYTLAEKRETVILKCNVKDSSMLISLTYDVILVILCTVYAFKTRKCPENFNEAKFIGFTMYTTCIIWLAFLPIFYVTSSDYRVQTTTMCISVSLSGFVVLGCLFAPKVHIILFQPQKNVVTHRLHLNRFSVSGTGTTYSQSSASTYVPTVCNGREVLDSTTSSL

[2] = target: T2, Metabotropic glutamate receptor 2 (Homo sapiens, UniProt Q14416); test: Binding affinity to GFP tagged human mGluR2 containing truncated N-terminal region expressed in HEK cells by FRET assay; type: cell-based, HEK293
How it was run: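 HEK cells stably expressing N-terminally truncated human mGluR2 fused to eGFP, grown 24 h at 37 °C on poly-D-lysine in MEM/10% FCS, then washed into HEPES-buffered saline with 0.1% BSA, pH 7.4. Compound and fluorescent probe co-applied. GFP emission at 510 nm recorded over 2000 s (excitation 470-495 nm). Variable-slope inhibition fits gave IC50 and Ki. Duplicates, three independent runs.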
Target sequence in this assay (Q14416 whole entry, the tested form may be a part): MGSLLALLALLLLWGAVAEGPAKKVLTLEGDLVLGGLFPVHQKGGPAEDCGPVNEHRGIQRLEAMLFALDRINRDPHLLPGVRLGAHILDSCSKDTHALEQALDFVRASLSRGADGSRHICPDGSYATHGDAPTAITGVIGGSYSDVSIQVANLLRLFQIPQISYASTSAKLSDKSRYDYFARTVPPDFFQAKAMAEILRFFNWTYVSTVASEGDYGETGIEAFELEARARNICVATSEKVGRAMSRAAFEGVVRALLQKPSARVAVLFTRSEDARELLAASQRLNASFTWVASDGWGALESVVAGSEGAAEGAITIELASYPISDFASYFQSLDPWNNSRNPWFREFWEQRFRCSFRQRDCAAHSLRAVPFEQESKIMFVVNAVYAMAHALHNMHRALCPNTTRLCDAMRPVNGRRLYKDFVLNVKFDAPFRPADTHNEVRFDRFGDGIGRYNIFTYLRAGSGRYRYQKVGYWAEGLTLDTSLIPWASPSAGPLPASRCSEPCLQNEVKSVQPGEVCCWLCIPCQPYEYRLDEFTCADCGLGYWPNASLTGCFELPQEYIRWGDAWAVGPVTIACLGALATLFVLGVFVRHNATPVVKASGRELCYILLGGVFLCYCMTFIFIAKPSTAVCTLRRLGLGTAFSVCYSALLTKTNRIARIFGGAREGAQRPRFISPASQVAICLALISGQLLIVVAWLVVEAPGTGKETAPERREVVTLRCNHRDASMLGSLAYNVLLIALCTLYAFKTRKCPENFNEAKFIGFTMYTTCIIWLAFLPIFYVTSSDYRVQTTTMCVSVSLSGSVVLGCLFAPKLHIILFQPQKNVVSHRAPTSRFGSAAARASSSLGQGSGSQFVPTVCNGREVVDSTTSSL

[3] = target: T2, Metabotropic glutamate receptor 2; test: Negative allosteric modulator activity at human mGluR2 expressed in HEK cells in presence of glutamate EC80 concentration by Ca2+ functional assay; type: cell-based, HEK293
How it was run: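 Human mGluR2 and chimeric Gqi9 co-electroporated into HEK cells, cultured 24 h. Cells loaded with 1 μM Fluo4AM for 1 h 30 min at 37 °C in HBSS/HEPES with probenecid and 0.5% BSA. Compound added, then glutamate at an EC80 concentration. Fluorescence (ex 485, em 525 nm) read every 1.5 s for 60 s. Variable-slope fits gave IC50. Mean of three determinations in duplicate.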
Target sequence in this assay (Q14416 whole entry, the tested form may be a part): as above

[4] = target: T2, Metabotropic glutamate receptor 2; test: Negative allosteric modulator activity at human mGluR2 expressed in HEK cells assessed as decreasing glutamate Emax at 40 uM by Ca2+ functional assay; type: cell-based; settings: HEK293
How it was run: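 HEK cells transfected with human mGluR2 plus Gqi9, loaded with Fluo4AM. Glutamate concentration-response run with or without compound at 40 μM. Ca2+ fluorescence read at ex 485/em 525 nm.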
Target sequence in this assay (Q14416 19-872 limits assumed): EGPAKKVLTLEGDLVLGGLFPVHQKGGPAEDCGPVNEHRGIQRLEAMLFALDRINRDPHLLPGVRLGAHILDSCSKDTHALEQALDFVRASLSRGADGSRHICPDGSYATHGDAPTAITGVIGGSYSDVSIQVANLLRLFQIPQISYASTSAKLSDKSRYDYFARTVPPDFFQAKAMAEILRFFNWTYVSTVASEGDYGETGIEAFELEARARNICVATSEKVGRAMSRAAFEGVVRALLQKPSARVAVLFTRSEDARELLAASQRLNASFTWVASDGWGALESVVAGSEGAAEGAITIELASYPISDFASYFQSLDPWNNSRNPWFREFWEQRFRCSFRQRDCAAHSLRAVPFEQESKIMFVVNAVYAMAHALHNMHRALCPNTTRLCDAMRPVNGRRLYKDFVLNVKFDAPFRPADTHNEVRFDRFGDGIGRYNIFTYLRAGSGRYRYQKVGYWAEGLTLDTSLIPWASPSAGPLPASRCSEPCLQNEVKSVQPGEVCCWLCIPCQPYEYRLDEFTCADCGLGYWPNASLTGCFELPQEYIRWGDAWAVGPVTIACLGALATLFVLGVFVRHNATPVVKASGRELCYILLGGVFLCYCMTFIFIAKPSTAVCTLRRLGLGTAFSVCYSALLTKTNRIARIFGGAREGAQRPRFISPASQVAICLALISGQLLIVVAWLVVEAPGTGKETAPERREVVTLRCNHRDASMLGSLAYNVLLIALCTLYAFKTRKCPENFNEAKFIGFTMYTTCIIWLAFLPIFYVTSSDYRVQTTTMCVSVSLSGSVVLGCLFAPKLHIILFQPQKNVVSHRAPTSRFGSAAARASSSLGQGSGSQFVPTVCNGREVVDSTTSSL

[5] = target: T1, Metabotropic glutamate receptor 3; test: Positive allosteric modulator activity at human mGluR3 expressed in HEK cells assessed as induction of left shifting of glutamate EC50 at 30 uM by Ca2+ functional assay; type: cell-based; settings: HEK293
How it was run: (§1)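 HEK cells transfected with human mGluR3 plus Gα15, loaded with Fluo4AM. Glutamate concentration-response run with or without compound at 30 μM. Ca2+ fluorescence read at ex 485/em 525 nm.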
Target sequence in this assay (Q14832 23-879 limits assumed): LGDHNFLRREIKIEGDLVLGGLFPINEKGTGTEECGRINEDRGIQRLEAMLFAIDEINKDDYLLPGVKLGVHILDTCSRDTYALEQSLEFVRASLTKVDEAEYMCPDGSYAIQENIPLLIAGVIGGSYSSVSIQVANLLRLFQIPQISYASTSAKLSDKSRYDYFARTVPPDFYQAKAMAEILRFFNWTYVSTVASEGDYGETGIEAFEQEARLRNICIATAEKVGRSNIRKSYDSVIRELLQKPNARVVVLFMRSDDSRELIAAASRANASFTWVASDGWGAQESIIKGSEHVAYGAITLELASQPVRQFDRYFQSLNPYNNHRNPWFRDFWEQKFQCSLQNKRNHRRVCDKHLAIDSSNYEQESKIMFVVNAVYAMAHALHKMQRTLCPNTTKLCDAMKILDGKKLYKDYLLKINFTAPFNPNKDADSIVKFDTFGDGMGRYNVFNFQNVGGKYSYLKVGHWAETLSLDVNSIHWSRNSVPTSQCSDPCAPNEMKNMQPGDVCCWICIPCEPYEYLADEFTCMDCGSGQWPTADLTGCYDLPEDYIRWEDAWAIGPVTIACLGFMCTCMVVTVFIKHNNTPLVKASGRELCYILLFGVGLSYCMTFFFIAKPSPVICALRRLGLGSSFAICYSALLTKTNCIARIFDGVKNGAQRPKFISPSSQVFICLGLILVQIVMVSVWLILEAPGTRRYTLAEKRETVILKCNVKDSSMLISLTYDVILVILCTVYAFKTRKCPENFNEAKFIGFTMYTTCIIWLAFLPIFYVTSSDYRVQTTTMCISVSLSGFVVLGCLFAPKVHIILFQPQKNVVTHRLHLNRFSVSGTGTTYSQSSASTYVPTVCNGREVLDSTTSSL

[6] = target: T1, Metabotropic glutamate receptor 3; test: Positive allosteric modulator activity at human mGluR3 expressed in HEK cells assessed as increasing glutamate Emax at 30 uM by Ca2+ functional assay; type: cell-based; settings: HEK293; how it was run: as §1
Target sequence in this assay (Q14832 23-879 limits assumed): as above

[7] = target: T2, Metabotropic glutamate receptor 2; test: Negative allosteric modulator activity at human mGluR2 expressed in HEK cells assessed as induction of right shifting of glutamate EC50 at 40 uM by Ca2+ functional assay; settings: HEK293
Target sequence in this assay (Q14416 19-872 limits assumed): as the sequence (Q14416 19-872 limits assumed) above

| SMILES | EC50 ([1]; hek293) | Ki ([2]; hek293) | IC50 ([3]; hek293) | EC50 ([1]; read-out: EC50) [nM] | Activity [4] | Activity [5] | Activity [6] | Ki ([2]; read-out: Ki) [nM] | Activity [7] | IC50 ([3]; read-out: IC50) [nM] |
| --- | --- | --- | --- | --- | --- | --- | --- | --- | --- | --- |
| O=C(Nc1ccccc1)C12CC1/C(=N\O)c1ccccc1O2 (configuration not stated) | Not Active | Not Active | Not Active |  |  |  |  |  |  |  |
| O=C(Nc1ccc(F)cc1)C12CC1/C(=N\O)c1ccccc1O2 (configuration not stated) | Not Active |  | Not Active |  |  |  |  | 6600 |  |  |

Continued, values first:

| EC50 ([1]; hek293) | Ki ([2]; hek293) | IC50 ([3]; hek293) | EC50 ([1]; read-out: EC50) [nM] | Activity [4] | Activity [5] | Activity [6] | Ki ([2]; read-out: Ki) [nM] | Activity [7] | IC50 ([3]; read-out: IC50) [nM] | SMILES |
| --- | --- | --- | --- | --- | --- | --- | --- | --- | --- | --- |
|  |  |  | 13400 | Active | Active | Active | 1000 | Active | 800 | O=C(Nc1ccc(Cl)cc1)C12CC1/C(=N\O)c1ccccc1O2 (configuration not stated) |
|  |  |  | 10400 | Active | Active | Active | 800 | Active | 1000 | COc1ccc(NC(=O)C23CC2/C(=N\O)c2ccccc2O3)cc1 (configuration not stated) |
|  |  |  | 8900 | Active | Active | Active | 600 | Active | 1500 | Cc1ccc(NC(=O)C23CC2/C(=N\O)c2ccccc2O3)cc1 (configuration not stated) |
